This note sets out measurements from ChEMBL document CHEMBL1145793, “Discovery and structure-activity relationships of novel piperidine inhibitors of farnesyltransferase” (J Med Chem, 2003).

Structures are written as SMILES. Some results are limits rather than exact numbers.

For the assay, the target named is Protein farnesyltransferase (Bos taurus, UniProt P29702+P49355). The assay can be described thus: Inhibition of bovine brain farnesyltransferase (FTase) farnesylation of viral K-Ras. In outline: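 Partially purified bovine brain farnesyltransferase, used as a crude dialysate. Substrates were viral K-Ras protein and [3H]farnesyl pyrophosphate. It was calculated by comparing untreated enzyme activity with activity at known inhibitor concentrations.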
`O=C1CC(c2cccc(Br)c2)[C@H]([N+](=O)[O-])[C@@H](c2ccc(O)cc2)N1Cc1ccncc1` (stereo not given in full) had an IC50 of over 3700 nM.

In turn, `O=C1CC(c2cccc(Cl)c2)[C@H]([N+](=O)[O-])[C@@H](c2ccc(O)cc2)N1Cc1cccnc1` (stereo not given in full) showed an IC50 of 320 nM.

In turn, `O=C1CC(c2ccccc2Br)[C@H]([N+](=O)[O-])[C@@H](c2ccc(O)c(O)c2)N1Cc1cccnc1` (single isomer, unassigned; (-)) gave an IC50 of 1200 nM. This IC50 lies about 3.8-fold higher than the previous one.

`O=C1CC(c2ccccc2Br)[C@H]([N+](=O)[O-])[C@@H](c2ccc(O)cc2)N1Cc1cccnc1` (single isomer, unassigned; (-)) registered an IC50 of 950 nM. This IC50 and that of the molecule before are within 1.5-fold of each other.

`O=C1CC(c2ccccc2Br)[C@H]([N+](=O)[O-])[C@@H](c2ccc(O)c(O)c2)N1Cc1cccnc1` (single isomer, unassigned; (+)) displayed an IC50 of 30 nM.

In turn, `COc1ccc([C@@H]2[C@@H]([N+](=O)[O-])C(c3ccccc3Br)CC(=O)N2Cc2cccnc2)cc1` (stereo not given in full) showed an IC50 of over 1200 nM.

As to `O=[N+]([O-])[C@H]1C(c2ccccc2Br)CCN(Cc2cccnc2)[C@@H]1c1ccc(O)c(O)c1` (stereo in doubt; 8-(-)), the IC50 is over 310 nM.

`O=C1CC(c2ccccc2Br)[C@H]([N+](=O)[O-])[C@@H](c2ccc(O)cc2)N1Cc1cccnc1` (single isomer, unassigned; (+)): the IC50 came out at 75 nM. This counts as double-digit nanomolar.

Molecule `O=[N+]([O-])[C@H]1C(c2ccccc2Br)CCN(Cc2cccnc2)[C@@H]1c1ccc(O)cc1` (mixture of isomers) displayed an IC50 of 8.2 nM.

`O=[N+]([O-])[C@H]1C(c2ccccc2Br)CCN(Cc2cccnc2)[C@@H]1c1ccc(O)c(O)c1` (single isomer, unassigned; (+)): the midpoint of inhibition, the IC50, lay at 1.9 nM.

For `O=C1CC(c2cccc(Br)c2)[C@H]([N+](=O)[O-])[C@@H](c2ccc(O)cc2)N1Cc1cccnc1` (stereo in doubt; 1), half-maximal inhibition (IC50) was put at 350 nM.

As to `O=[N+]([O-])[C@H]1C(c2ccccc2Br)CCN(Cc2cccnc2)[C@@H]1c1ccc(O)c(O)c1` (mixture of isomers), the IC50 worked out at 3.7 nM. This IC50 is about 95-fold lower than that of the molecule before.

For `N[C@H]1C(c2cccc(Br)c2)CC(=O)N(Cc2cccnc2)[C@@H]1c1ccc(O)cc1` (stereo not given in full), the IC50 was over 3700 nM.

As to `O=C1CC(c2ccc(Br)cc2)[C@H]([N+](=O)[O-])[C@@H](c2ccc(O)cc2)N1Cc1cccnc1` (stereo not given in full), the IC50 was over 3700 nM.

`O=C1CC(c2cccc(Br)c2)[C@H]([N+](=O)[O-])[C@@H](c2ccc(O)cc2)N1Cc1ccc[n+]([O-])c1` (stereo not given in full) had an IC50 of over 3700 nM.

Consider `O=[N+]([O-])[C@H]1C(c2ccccc2Br)CCN(Cc2cccnc2)[C@@H]1c1ccc(O)cc1` (single isomer, unassigned; (+)), for which 5.8 nM corresponded to half-maximal inhibition (IC50).

The molecule `O=C1CC(c2ccccc2Br)[C@H]([N+](=O)[O-])[C@@H](c2ccc(O)c(CO)c2)N1Cc1cccnc1` (stereo not given in full) came in with an IC50 of over 1200 nM.

The molecule `Cc1cccc(C2CC(=O)N(Cc3cccnc3)[C@H](c3ccc(O)cc3)[C@H]2[N+](=O)[O-])c1` (stereo not given in full) came in with an IC50 of 410 nM.

Turning to `O=C1CC(c2ccccc2Br)[C@H]([N+](=O)[O-])[C@@H](c2ccc(O)c(O)c2)N1Cc1cccnc1` (mixture of isomers), the IC50 was determined as 46 nM. Against the preceding molecule, the IC50 is about 8.9-fold lower.

`O=C1CC(c2ccccc2Br)[C@H]([N+](=O)[O-])[C@@H](c2ccc(O)cc2)N1Cc1cccnc1` (mixture of isomers) yielded an IC50 of 140 nM.

With `O=C1CC(c2cccc(Br)c2)[C@H](NO)[C@@H](c2ccc(O)cc2)N1Cc1cccnc1` (stereo not given in full), the IC50 is over 3700 nM.

`Nc1cc([C@@H]2[C@@H]([N+](=O)[O-])C(c3ccccc3Br)CC(=O)N2Cc2cccnc2)ccc1O` (stereo not given in full) displayed an IC50 of 97 nM.

The molecule `O=C1CC(c2cccc(Br)c2)[C@H]([N+](=O)[O-])[C@@H](c2ccc(O)cc2)N1Cc1cccnc1` (stereo in doubt) gave an IC50 of 420 nM.

Turning to `O=[N+]([O-])[C@H]1C(c2ccccc2Br)CCN(Cc2cccnc2)[C@@H]1c1ccc(O)cc1` (single isomer, unassigned; (-)), the IC50 was over 310 nM.

The molecule `O=[N+]([O-])[C@H]1C(c2ccccc2Br)C=CN(Cc2cccnc2)[C@@H]1c1ccc(O)c(O)c1` (stereo not given in full) came in with an IC50 of 13 nM. In other words, the double-digit nanomolar range.
